The source of these data is ChEMBL document CHEMBL4270646, “Novel antimalarial chloroquine- and primaquine-quinoxaline 1,4-di-N-oxide hybrids: Design, synthesis, Plasmodium life cycle stage profile, and preliminary toxicity studies” (Eur J Med Chem, 2018).

SMILES strings stand for the structures. Calls of active or inactive are those of the source. No cut-off for these calls is given here.

For data set [1], the system named is Plasmodium falciparum. The data set can be described thus: Antiplasmodial activity against chloroquine-sensitive Plasmodium falciparum 3D7 infected in human red blood cells assessed as reduction in parasite growth after 48 hrs by Hoechst 33342 staining based flow cytometric analysis. The settings on record: 3D7, 48 h. Format: functional, organism-based. Put shortly:
(§1)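 Ring-stage cultures (>80% rings) at 1% parasitaemia in A+ human erythrocytes, 2% haematocrit. Medium RPMI 1640 with 10% A+ serum, 37°C, 5% CO2/5% O2. Compounds in DMSO at 1.56–100 µg/mL final, DMSO ≤1%. After 48 h, cells stained with Hoechst 33342 and 1×10^4 counted by flow cytometry. IC50 from logistic dose-response regression; three independent experiments in triplicate.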
(In general: A flow cytometer gives signals particle by particle.)

The subject of data set [2] is Plasmodium falciparum. The data set can be described thus: Antiplasmodial activity against the multidrug-resistant Plasmodium falciparum […] infected in human red blood cells assessed as reduction in parasite growth after 48 hrs by Hoechst 33342 staining based flow cytometric analysis. Format: functional, organism-based. Put shortly:
as §1

Data set [3] is described as follows: Selectivity index, ratio of CC50 for human HepG2 cells to IC50 for multidrug-resistant Plasmodium falciparum […]. Format: toxicity. The settings on record: read-out: Ratio CC50/IC50. Put shortly:
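Selectivity index = HepG2 CC50 / FCR-3 IC50. CC50 from MTT assay after 48 h exposure, A550. IC50 from 48 h Hoechst 33342 flow-cytometry assay.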

The nature of data set [4]: Cytotoxicity against human HepG2 cells assessed as reduction in cell viability after 48 hrs by MTT assay. Format: cell-based. Put shortly:
(§2)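 Cells seeded at 2 × 10^5 per well and allowed 24 h at 37°C, 5% CO2 to form a monolayer. Dilutions added in triplicate and incubated 48 h. MTT (2 mg/mL) then added for 4 h, followed by DMSO for 20 min at room temperature. Absorbance read at 550 nm; DMSO diluent and untreated cells served as negative controls. CC50 derived from the curve.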

Data set [5] concerns Plasmodium yoelii. The data set is described as follows: Antiplasmodial activity against Plasmodium yoelii 17XNL sporozoites infected in BALB/c mouse assessed as parasite burden at 100 mg/kg, po measured at day 4 by […] (reference value: 0.06%). Format: functional. In short, it runs like this:
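BALB/c mice (6-8 weeks, 20-23 g), n=4 per hybrid group and n=5 per control. Dosed orally at 100 mg/kg (100 µL) on days -1, 0, +1 and +2. Vehicle was DMSO 100%; primaquine diphosphate given at 30 mg/kg daily. On day 0, 5 x 10^3 cryopreserved P. yoelii 17XNL sporozoites injected i.v. Parasitaemia read by Giemsa smear and SYBR Green flow cytometry. Groups compared by Kruskal-Wallis test.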

Data set [6] can be described thus: Cytotoxicity against human HepG2 cells expressing CD81 assessed as reduction in cell viability after 48 hrs by MTT assay. Format: cell-based. In short, it runs like this: as §2
For orientation: Formazan colour is commonly taken as a measure of viable cells.

Data set [7] can be described thus: Selectivity index, ratio of CC50 for human HepG2 cells to IC50 for GFP-expressing Plasmodium berghei sporozoites. Format: toxicity. To be noted: read-out: Ratio CC50/IC50. Put shortly: (§3)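 Selectivity index = CC50 (matching cell) / IC50 (matching parasite). Cell–parasite pairs: HepG2-CD81 with P. yoelii, HepG2 with P. berghei, human hepatocytes with P. falciparum.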

For data set [8], the system named is Plasmodium berghei. The data set can be described thus: Antiplasmodial activity against GFP-expressing gametocytes of Plasmodium berghei sporozoites in Anopheles stephensi mosquitoes feeded on blood from infected Swiss mouse assessed as reduction in number of oocysts in mosquito midgut at 100 mg/kg, ip pretreated for 1.5 hrs followed by blood feeding of mosquito and measured at 8 days post mosquitoes infection by fluorescence microscopic method relative to control. Format: functional. Further details: scale not given: the % may be the effect or the level left. In short, it runs like this: (§4)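 Swiss mice (female, 6 weeks) infected i.p. with PbGFP-infected red cells (200 µL, 3000 parasites/µL). Gametocytes monitored 4 days by Giemsa smear and exflagellation. Hybrid given i.p. at 100 mg/kg in DMSO 1.5 h before A. stephensi fed 1 h on mice with 1% gametocytes. Controls were untreated and DMSO-treated mice. Thirty mosquitoes per group dissected after 8 days. Midgut oocysts counted by fluorescence microscopy against control mosquitoes taken as 100%.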

In data set [9] the test system is Plasmodium berghei. The data set is described as follows: Antiplasmodial activity against GFP-expressing gametocytes of Plasmodium berghei sporozoites in Anopheles stephensi mosquitoes feeded on blood from infected Swiss mouse assessed as reduction in mosquito infection at 100 mg/kg, ip pretreated for 1.5 hrs followed by blood feeding of mosquito and measured at 8 days post mosquitoes infection by fluorescence microscopic method relative to control. Format: functional. Further details: scale not given: the % may be the effect or the level left. Put shortly:
as §4

Data set [10] in a line: Selectivity index, ratio of CC50 for human HepG2 cells expressing CD81 to IC50 for GFP-expressing Plasmodium yoelii sporozoites. Format: toxicity. The settings on record: read-out: Ratio CC50/IC50. In short, it runs like this:
as §3

Data set [11] relates to Plasmodium berghei. The data set is described as follows: Antiplasmodial activity against GFP-harboring Plasmodium berghei sporozoites infected in human HepG2 cells assessed as reduction in parasite growth treated every 24 hrs by DAPI staining-based fluorescence microscopic analysis. Format: functional, organism-based. The settings on record: HepG2, 24 h. Put shortly: (§5)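 Collagen-coated wells seeded with HepG2 (P. berghei), HepG2-CD81 (P. yoelii) or primary human hepatocytes (P. falciparum). Sporozoites added: 5×10^3 to 1×10^4 per well to the cell lines, 2.5×10^4 per well to hepatocytes. Compounds given at infection: top 10 µg/mL plus seven serial dilutions, renewed at 3 h and then every 24 h. Cultures grown 40 h (cell lines) or 8 days (hepatocytes) at 37°C. Methanol-fixed, HSP70 immunolabelled, DAPI counterstained. IC50 from logistic regression; triplicate.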

The test system of data set [12] is Plasmodium berghei. The data set can be described thus: Potency index, ratio of primaquine IC50 to compound IC50 for GFP-expressing Plasmodium berghei sporozoites infected in human HepG2 cells. Format: functional.
Data set [13] relates to Plasmodium falciparum. The data set can be described thus: Antiplasmodial activity against GFP-harboring Plasmodium falciparum sporozoites infected in human primary hepatocytes assessed as reduction in parasite growth treated every 24 hrs by DAPI staining-based fluorescence microscopic analysis. Format: functional, organism-based. In short, it runs like this: as §5
For data set [14], the system named is Plasmodium yoelii. The data set can be described thus: Antiplasmodial activity against GFP-harboring Plasmodium yoelii sporozoites infected in human HepG2 cells expressing CD81 assessed as reduction in parasite growth treated every 24 hrs by DAPI staining-based fluorescence microscopic analysis. Format: functional, organism-based. To be noted: HepG2, 24 h. In short, it runs like this:
as §5

Data set [15] can be described thus: Selectivity index, ratio of CC50 for human primary hepatocytes to IC50 for GFP-expressing Plasmodium falciparum sporozoites. Format: toxicity. The settings on record: read-out: Ratio CC50/IC50. Put shortly:
as §3

The nature of data set [16]: Cytotoxicity against human primary hepatocytes assessed as reduction in cell viability after 48 hrs by MTT assay. Format: cell-based, Hepatocyte. Put shortly:
as §2

In data set [17] the test system is Plasmodium yoelii. The data set can be described thus: Antiplasmodial activity against GFP-harboring Plasmodium yoelii sporozoites infected in human HepG2 cells expressing CD81 assessed as reduction in parasite growth at 10 ug/ml treated every 24 hrs by DAPI staining-based fluorescence microscopic analysis. Format: functional, organism-based. In short, it runs like this:
as §5

Data set [18] deals with Plasmodium falciparum. The data set can be described thus: Antiplasmodial activity against GFP-harboring Plasmodium falciparum sporozoites infected in human primary hepatocytes assessed as reduction in parasite growth at 10 ug/ml treated every 24 hrs by DAPI staining-based fluorescence microscopic analysis. Format: functional, organism-based. Put shortly: as §5
The subject of data set [19] is Plasmodium berghei. The data set can be described thus: Antiplasmodial activity against GFP-harboring Plasmodium berghei sporozoites infected in human HepG2 cells assessed as reduction in parasite growth at 10 ug/ml treated every 24 hrs by DAPI staining-based fluorescence microscopic analysis. Format: functional, organism-based. Put shortly: as §5

A word on the IC50: it is the concentration that gives 50% inhibition. A word on the CC50: it is the concentration that lowers cell viability or growth by half. With `Cc1ccc2c(c1)[n+]([O-])c(C(=O)NCCNc1ccnc3cc(Cl)ccc13)c(C)[n+]2[O-]`, the IC50 with Plasmodium falciparum [1] stood at 0.57 µM; with Plasmodium falciparum [2], 2.24 µM. Besides, in data set [3], the selectivity ratio amounted to 14. Also, the CC50 at 48 h in data set [4] came to 31.4 µM.
In the case of `COc1cc(NC(C)CCCNC(=O)c2c(C)[n+]([O-])c3ccc(Cl)cc3[n+]2[O-])c2ncccc2c1` (configuration not stated), the Activity was 0.01% in the data set with Plasmodium yoelii [5], 77% with Plasmodium berghei [8] and 23% with Plasmodium berghei [9]. Moreover, the CC50 at 48 h was above 198 µM in data set [6], 155 µM in data set [4] and above 198 µM in data set [16]. Also, the selectivity ratio in data set [7] worked out at 136; in data set [10], 34.7; in data set [3], 3.34; in data set [15], 54.5. Besides, the IC50 amounted to 62.6 µM with Plasmodium falciparum [1]; 1.14 µM with Plasmodium berghei [11]; 36.1 µM in the data set on Plasmodium falciparum [2]; 3.64 µM in the data set on Plasmodium falciparum [13]; 5.71 µM in the data set on Plasmodium yoelii [14]. Also, the “Ratio IC50” value in the data set on Plasmodium berghei [12] was 3.2.
With `COc1cc(NC(C)CCCNC(=O)c2c(C)[n+]([O-])c3ccc(OC)cc3[n+]2[O-])c2ncccc2c1` (configuration not stated), the Activity in the data set with Plasmodium yoelii [5] is on record as 0.02%. Further, the inhibition entry in the data set on Plasmodium yoelii [17] and in the data set on Plasmodium falciparum [18] was “inactive” in each case. The CC50 at 48 h in data set [6], in [4] and in [16] was above 204 µM each time. Also, the selectivity ratio in data set [7] is above 14.5; in data set [3], above 6.63. The IC50 with Plasmodium falciparum [1] is 27 µM; in the data set on Plasmodium berghei [11], 14.1 µM; with Plasmodium falciparum [2], 30.7 µM.
Take `Cc1cc2c(cc1C)[n+]([O-])c(C(=O)NCCNc1ccnc3cc(Cl)ccc13)c(C)[n+]2[O-]`: the inhibition result with Plasmodium yoelii [17], in the data set on Plasmodium berghei [19] and in the data set with Plasmodium falciparum [18] was “inactive” in each case. The IC50 in the data set with Plasmodium falciparum [1] is 0.68 µM; with Plasmodium falciparum [2] it was 0.9 µM. For the same compound, the selectivity ratio in data set [3] worked out at 71.7. The CC50 at 48 h in [4] was 64.5 µM.
On to `Cc1c(C(=O)NCCNc2ccnc3cc(Cl)ccc23)[n+]([O-])c2ccccc2[n+]1[O-]`, for which the IC50 turned out to be 0.78 µM in the data set on Plasmodium falciparum [1] and 1.9 µM in the data set on Plasmodium falciparum [2]. For the same compound, the selectivity ratio in [3] is 30.6. Also, in data set [4], the CC50 at 48 h is 58.2 µM.
